Data as given in ChEMBL document CHEMBL1129435, “Acyclic nucleotide analogs derived from 8-azapurines: synthesis and antiviral activity” (J Med Chem, 1996).
Values after ≈ are worked out from the molar mass of the structure shown.

Test system: Moloney murine sarcoma virus
Test: Compound was tested for anti-retroviral activity against moloney murine sarcoma virus (MSV) in murine C3H/3T3 embryo fibroblast cell culture
Format: functional, organism-based
Settings: not given
Method in brief: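 C3H/3T3 fibroblasts were seeded at 5 × 10⁵ cells/mL. After 24 h they were infected with 80 focus-forming units of MSV for 90-120 min at 37 °C; the virus came from tumours induced by intramuscular inoculation of 3-day-old NMRI mice. The medium was then replaced with fresh medium containing various compound concentrations. Transformation was scored microscopically after 6 days.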

Q: For `Nc1nc(O)c2nnn(CCOCP(=O)(O)O)c2n1`, which IC50 is on record?
A: The IC50 was 0.32 µg/mL (≈ 1.1 µM).

Q: Which IC50 does the source give for `Nc1ncnc2nn(C[C@@H](CO)OCP(=O)(O)O)nc12` here?
A: Its IC50 is > 100 µg/mL.

Q: For `Nc1nc(N)c2nnn(CCOCP(=O)(O)O)c2n1`, which IC50 is on record?
A: Its IC50 is 0.75 µg/mL (≈ 2.59 µM).

Q: With `Nc1ncnc2nn(CCOCP(=O)(O)O)nc12` as the molecule, how does the IC50 read?
A: Its IC50 is > 100 µg/mL.

Test system: Human immunodeficiency virus 1
Test: Inhibition of human immunodeficiency virus-1 (HIV-1) induced cytopathicity in CEM cells
Format: functional, organism-based
Settings: Human immunodeficiency virus 1, CCRF-CEM
Method in brief: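 CEM cells (~3 × 10⁵ cells/mL) were infected with HIV-1(IIIB) at 100 CCID50 per µL. Infected cells were plated with compound dilutions and incubated 4 days at 37 °C. Giant cell formation was then examined microscopically.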

Q: For `Nc1nc(O)c2nnn(CCOCP(=O)(O)O)c2n1`, which IC50 is on record?
A: The IC50 was 2 µg/mL (≈ 6.89 µM).

Test system: Human immunodeficiency virus 2
Test: Inhibition of human immunodeficiency virus-2 (HIV-2) induced cytopathicity in CEM cells
Format: functional, organism-based
Settings: Human immunodeficiency virus 2, CCRF-CEM

Q: For `Nc1nc(O)c2nnn(CCOCP(=O)(O)O)c2n1`, which IC50 is on record?
A: Its IC50 is 2 µg/mL (≈ 6.89 µM).

Test system: not listed separately
Test: Antiviral activity against herpes simplex virus-1 KOS in E6SM cell culture
Format: functional, cell-based
Settings: Human alphaherpesvirus 1, E6SM
Method in brief: (§1)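 Confluent cell monolayers in microtiter trays were inoculated with 100 CCID50 of virus. After 1 h adsorption the residual virus was removed. Cells were then incubated with serial compound concentrations (400, 200, 100, ... µg/mL). Cytopathicity was scored once it was complete in untreated infected controls. The value is the 50% inhibitory concentration, or the concentration reducing plaque formation by 50%, in µg/mL.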

Q: Which IC50 does the source give for `CC(C)OP(=O)(CO[C@H](CO)Cn1nc2ncnc(N)c2n1)OC(C)C` here?
A: The IC50 was > 400 µg/mL.

Q: For `Nc1nc2c(ncn2COCCO)c(=O)[nH]1` [ACYCLOVIR], which IC50 is on record?
A: Its IC50 is 0.015 µg/mL (≈ 0.0666 µM).

Q: With `Nc1nc(O)c2nnn(CCOCP(=O)(O)O)c2n1` as the molecule, how does the IC50 read?
A: The IC50 was 2 µg/mL (≈ 6.89 µM).

Q: Which IC50 does the source give for `Nc1ncnc2nn(C[C@@H](CO)OCP(=O)(O)O)nc12` here?
A: Its IC50 is > 400 µg/mL.

Q: Which IC50 does the source give for `Nc1nc(N)c2nnn(CCOCP(=O)(O)O)c2n1` here?
A: Its IC50 is 70 µg/mL (≈ 242 µM).

Q: Which IC50 does the source give for `Nc1ncnc2nn(CCOCP(=O)(O)O)nc12` here?
A: Its IC50 is > 400 µg/mL.

Test system: Human alphaherpesvirus 1
Test: Antiviral activity against thymidine kinase deficient herpes simplex virus-1 HSV-1 TK- B2006 strain in E6SM cell culture
Format: functional, organism-based
Settings: Human alphaherpesvirus 1, E6SM
Method in brief: as §1

Q: Which IC50 does the source give for `CC(C)OP(=O)(CO[C@H](CO)Cn1nc2ncnc(N)c2n1)OC(C)C` here?
A: Its IC50 is > 400 µg/mL.

Q: For `Nc1nc(O)c2nnn(CCOCP(=O)(O)O)c2n1`, which IC50 is on record?
A: The IC50 was 7 µg/mL (≈ 24.1 µM).

Q: Which IC50 does the source give for `Nc1ncnc2nn(C[C@@H](CO)OCP(=O)(O)O)nc12` here?
A: Its IC50 is 150 µg/mL (≈ 493 µM).

Q: With `Nc1nc(N)c2nnn(CCOCP(=O)(O)O)c2n1` as the molecule, how does the IC50 read?
A: The IC50 was 150 µg/mL (≈ 519 µM).

Q: For `Nc1ncnc2nn(CCOCP(=O)(O)O)nc12`, which IC50 is on record?
A: Its IC50 is > 400 µg/mL.

Test system: not listed separately
Test: Antiviral activity against thymidine kinase deficient herpes simplex virus-1 HSV-1 TK- VMW-1837 strain in E6SM cell culture
Format: functional, cell-based
Settings: Human alphaherpesvirus 1, E6SM
Method in brief: as §1

Q: Which IC50 does the source give for `CC(C)OP(=O)(CO[C@H](CO)Cn1nc2ncnc(N)c2n1)OC(C)C` here?
A: The IC50 was > 400 µg/mL.

Q: Which IC50 does the source give for `Nc1nc(O)c2nnn(CCOCP(=O)(O)O)c2n1` here?
A: Its IC50 is 2 µg/mL (≈ 6.89 µM).

Q: Which IC50 does the source give for `Nc1ncnc2nn(C[C@@H](CO)OCP(=O)(O)O)nc12` here?
A: Its IC50 is > 400 µg/mL.

Q: Which IC50 does the source give for `Nc1nc(N)c2nnn(CCOCP(=O)(O)O)c2n1` here?
A: Its IC50 is 150 µg/mL (≈ 519 µM).

Q: With `Nc1ncnc2nn(CCOCP(=O)(O)O)nc12` as the molecule, how does the IC50 read?
A: The IC50 was > 400 µg/mL.

Test system: Vaccinia virus
Test: Antiviral activity against vaccinia virus (VV) in E6SM cell culture
Format: functional, organism-based
Settings: Orthopoxvirus vaccinia

Q: With `CC(C)OP(=O)(CO[C@H](CO)Cn1nc2ncnc(N)c2n1)OC(C)C` as the molecule, how does the IC50 read?
A: Its IC50 is > 400 µg/mL.

Q: For `Nc1nc(O)c2nnn(CCOCP(=O)(O)O)c2n1`, which IC50 is on record?
A: Its IC50 is 0.7 µg/mL (≈ 2.41 µM).

Q: With `Nc1ncnc2nn(C[C@@H](CO)OCP(=O)(O)O)nc12` as the molecule, how does the IC50 read?
A: Its IC50 is > 400 µg/mL.

Q: Which IC50 does the source give for `Nc1nc(N)c2nnn(CCOCP(=O)(O)O)c2n1` here?
A: Its IC50 is > 400 µg/mL.

Q: Which IC50 does the source give for `Nc1ncnc2nn(CCOCP(=O)(O)O)nc12` here?
A: Its IC50 is > 400 µg/mL.

Test system: Human alphaherpesvirus 2
Test: Antiviral activity in herpes simple virus-2 (HSV-2) Lyons strain in E6SM cell culture
Format: functional, organism-based
Settings: Human alphaherpesvirus 2, E6SM
Method in brief: as §1

Q: For `CC(C)OP(=O)(CO[C@H](CO)Cn1nc2ncnc(N)c2n1)OC(C)C`, which IC50 is on record?
A: The IC50 was > 400 µg/mL.

Q: Which IC50 does the source give for `Nc1nc(O)c2nnn(CCOCP(=O)(O)O)c2n1` here?
A: The IC50 was 2 µg/mL (≈ 6.89 µM).

Q: Which IC50 does the source give for `Nc1ncnc2nn(C[C@@H](CO)OCP(=O)(O)O)nc12` here?
A: Its IC50 is > 400 µg/mL.

Q: With `Nc1nc(N)c2nnn(CCOCP(=O)(O)O)c2n1` as the molecule, how does the IC50 read?
A: Its IC50 is 150 µg/mL (≈ 519 µM).

Q: With `Nc1ncnc2nn(CCOCP(=O)(O)O)nc12` as the molecule, how does the IC50 read?
A: Its IC50 is > 400 µg/mL.

Test system: Human alphaherpesvirus 3
Test: Antiviral activity in TK+ varicella zoster virus (VZV) YS strain in HEL cell culture
Format: functional, organism-based
Settings: Human alphaherpesvirus 3, HEL

Q: With `CC(C)OP(=O)(CO[C@H](CO)Cn1nc2ncnc(N)c2n1)OC(C)C` as the molecule, how does the IC50 read?
A: Its IC50 is > 50 µg/mL.

Q: With `Nc1nc(O)c2nnn(CCOCP(=O)(O)O)c2n1` as the molecule, how does the IC50 read?
A: Its IC50 is 0.04 µg/mL (≈ 0.138 µM).

Q: Which IC50 does the source give for `Nc1ncnc2nn(C[C@@H](CO)OCP(=O)(O)O)nc12` here?
A: Its IC50 is > 100 µg/mL.

Q: Which IC50 does the source give for `Nc1nc(N)c2nnn(CCOCP(=O)(O)O)c2n1` here?
A: The IC50 was > 40 µg/mL.

Q: With `Nc1ncnc2nn(CCOCP(=O)(O)O)nc12` as the molecule, how does the IC50 read?
A: The IC50 was > 100 µg/mL.

Test system: Human betaherpesvirus 5
Test: Antiviral activity against cytomegalovirus (CMV) AD169 strain in HEL cell culture
Format: functional, organism-based
Settings: Human betaherpesvirus 5, HEL
Method in brief: as §1

Q: For `CC(C)OP(=O)(CO[C@H](CO)Cn1nc2ncnc(N)c2n1)OC(C)C`, which IC50 is on record?
A: The IC50 was > 50 µg/mL.

Q: With `Nc1nc2c(ncn2COCCO)c(=O)[nH]1` [ACYCLOVIR] as the molecule, how does the IC50 read?
A: The IC50 was 13 µg/mL (≈ 57.7 µM).

Q: Which IC50 does the source give for `Nc1nc(O)c2nnn(CCOCP(=O)(O)O)c2n1` here?
A: Its IC50 is 2.3 µg/mL (≈ 7.93 µM).

Q: Which IC50 does the source give for `Nc1ncnc2nn(C[C@@H](CO)OCP(=O)(O)O)nc12` here?
A: Its IC50 is > 200 µg/mL.

Q: Which IC50 does the source give for `Nc1nc(N)c2nnn(CCOCP(=O)(O)O)c2n1` here?
A: The IC50 was > 40 µg/mL.

Q: Which IC50 does the source give for `Nc1ncnc2nn(CCOCP(=O)(O)O)nc12` here?
A: Its IC50 is > 100 µg/mL.

Test system: Cytomegalovirus
Test: Antiviral activity against cytomegalovirus (CMV) Davis strain in HEL cell culture
Format: functional, organism-based
Settings: Human betaherpesvirus 5, HEL
Method in brief: as §1

Q: With `CC(C)OP(=O)(CO[C@H](CO)Cn1nc2ncnc(N)c2n1)OC(C)C` as the molecule, how does the IC50 read?
A: The IC50 was > 50 µg/mL.

Q: For `Nc1nc(O)c2nnn(CCOCP(=O)(O)O)c2n1`, which IC50 is on record?
A: The IC50 was 2.3 µg/mL (≈ 7.93 µM).

Q: For `Nc1ncnc2nn(C[C@@H](CO)OCP(=O)(O)O)nc12`, which IC50 is on record?
A: Its IC50 is > 200 µg/mL.

Q: For `Nc1nc(N)c2nnn(CCOCP(=O)(O)O)c2n1`, which IC50 is on record?
A: The IC50 was > 40 µg/mL.

Q: With `Nc1ncnc2nn(CCOCP(=O)(O)O)nc12` as the molecule, how does the IC50 read?
A: Its IC50 is > 100 µg/mL.

Test system: Human alphaherpesvirus 3
Test: Antiviral activity in TK+ varicella zoster virus (VZV) 07/1 strain in HEL cell culture
Format: functional, organism-based
Settings: Human alphaherpesvirus 3, HEL

Q: For `Nc1nc(O)c2nnn(CCOCP(=O)(O)O)c2n1`, which IC50 is on record?
A: Its IC50 is 0.1 µg/mL (≈ 0.345 µM).

Q: With `Nc1ncnc2nn(C[C@@H](CO)OCP(=O)(O)O)nc12` as the molecule, how does the IC50 read?
A: Its IC50 is > 100 µg/mL.

Q: For `Nc1nc(N)c2nnn(CCOCP(=O)(O)O)c2n1`, which IC50 is on record?
A: Its IC50 is > 40 µg/mL.

Q: For `Nc1ncnc2nn(CCOCP(=O)(O)O)nc12`, which IC50 is on record?
A: Its IC50 is > 100 µg/mL.

Test system: Human alphaherpesvirus 3
Test: Antiviral activity in TK+ varicella zoster virus (VZV) OKA strain in HEL cell culture
Format: functional, organism-based
Settings: Human alphaherpesvirus 3, HEL

Q: For `CC(C)OP(=O)(CO[C@H](CO)Cn1nc2ncnc(N)c2n1)OC(C)C`, which IC50 is on record?
A: The IC50 was > 50 µg/mL.

Q: With `Nc1nc(O)c2nnn(CCOCP(=O)(O)O)c2n1` as the molecule, how does the IC50 read?
A: The IC50 was 0.4 µg/mL (≈ 1.38 µM).

Q: With `Nc1ncnc2nn(C[C@@H](CO)OCP(=O)(O)O)nc12` as the molecule, how does the IC50 read?
A: Its IC50 is > 100 µg/mL.

Q: Which IC50 does the source give for `Nc1nc(N)c2nnn(CCOCP(=O)(O)O)c2n1` here?
A: Its IC50 is > 40 µg/mL.

Q: For `Nc1ncnc2nn(CCOCP(=O)(O)O)nc12`, which IC50 is on record?
A: Its IC50 is > 100 µg/mL.

Test system: Human immunodeficiency virus 1
Test: Inhibition of human immunodeficiency virus-1 (HIV-1) induced cytopathicity in human MT-4 cells
Format: functional, organism-based
Settings: Human immunodeficiency virus 1, MT4
Method in brief: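 MT-4 cells (~4 × 10⁵ cells/mL) were infected with HIV-1(IIIB) at 100 CCID50 per µL. Infected cells were seeded into wells containing compound dilutions and incubated 5 days at 37 °C. Viable cells were then counted by trypan blue exclusion in a blood cell counting chamber.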

Q: For `Nc1nc(O)c2nnn(CCOCP(=O)(O)O)c2n1`, which IC50 is on record?
A: Its IC50 is 2 µg/mL (≈ 6.89 µM).

Q: Which IC50 does the source give for `Nc1ncnc2nn(C[C@@H](CO)OCP(=O)(O)O)nc12` here?
A: The IC50 was > 100 µg/mL.

Q: Which IC50 does the source give for `Nc1nc(N)c2nnn(CCOCP(=O)(O)O)c2n1` here?
A: The IC50 was 45.8 µg/mL (≈ 158 µM).

Q: With `Nc1ncnc2nn(CCOCP(=O)(O)O)nc12` as the molecule, how does the IC50 read?
A: The IC50 was > 100 µg/mL.
